Data published in ChEMBL document CHEMBL1926635, “Identification of novel molecular scaffolds for the design of MMP-13 inhibitors: a first round of lead optimization” (Eur J Med Chem, 2012).

Key:
[1] = biological target: Collagenase 3 (Homo sapiens, UniProt P45452); test: Inhibition of human MMP13 using Mca-Lys-Pro-Leu-Gly-Leu-Dap(Dnp)-Ala-Arg-NH2 as substrate pre-incubated for 4 hrs before substrate addition measured every 15 secs for 15 mins by fluorimetry
[2] = biological target: T1, Interstitial collagenase (Homo sapiens, UniProt P03956); test: Inhibition of human MMP1 using Mca-Lys-Pro-Leu-Gly-Leu-Dap(Dnp)-Ala-Arg-NH2 as substrate pre-incubated for 4 hrs before substrate addition measured every 15 secs for 15 mins by fluorimetry
T1 sequence (P03956 whole entry): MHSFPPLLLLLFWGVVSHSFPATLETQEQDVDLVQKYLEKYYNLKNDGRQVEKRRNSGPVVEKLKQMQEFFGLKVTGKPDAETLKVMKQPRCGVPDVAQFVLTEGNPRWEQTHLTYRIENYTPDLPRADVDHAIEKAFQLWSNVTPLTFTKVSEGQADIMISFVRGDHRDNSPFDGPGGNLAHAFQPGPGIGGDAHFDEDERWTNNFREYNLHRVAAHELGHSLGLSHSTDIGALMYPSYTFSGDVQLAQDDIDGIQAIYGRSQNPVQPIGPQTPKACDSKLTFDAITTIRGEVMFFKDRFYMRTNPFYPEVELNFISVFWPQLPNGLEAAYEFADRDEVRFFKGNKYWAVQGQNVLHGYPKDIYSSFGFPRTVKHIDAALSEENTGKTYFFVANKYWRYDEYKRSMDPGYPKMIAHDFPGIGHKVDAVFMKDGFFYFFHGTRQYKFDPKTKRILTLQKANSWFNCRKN
In short: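 Pro-MMP-1 activated with APMA 2 mM for 2 h at 37 °C. Enzyme at 2.0 nM final was pre-incubated with inhibitor for 4 h at 25 °C in Tris 50 mM pH 7.5, NaCl 150 mM, CaCl₂ 10 mM, 0.05% Brij-35 and 1% DMSO. Read-out was fluorescence at ex 325/em 395 nm, in triplicate. IC50 was fitted to Vi/Vo = 1/(1+[I]/IC50) using ≥5 concentrations giving 10–90% inhibition.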

[3] = biological target: 72 kDa type IV collagenase (Homo sapiens, UniProt P08253); test: Inhibition of human MMP2 using Mca-Lys-Pro-Leu-Gly-Leu-Dap(Dnp)-Ala-Arg-NH2 as substrate pre-incubated for 4 hrs before substrate addition measured every 15 secs for 15 mins by fluorimetry
Chain of 72 kDa type IV collagenase (P08253 whole entry): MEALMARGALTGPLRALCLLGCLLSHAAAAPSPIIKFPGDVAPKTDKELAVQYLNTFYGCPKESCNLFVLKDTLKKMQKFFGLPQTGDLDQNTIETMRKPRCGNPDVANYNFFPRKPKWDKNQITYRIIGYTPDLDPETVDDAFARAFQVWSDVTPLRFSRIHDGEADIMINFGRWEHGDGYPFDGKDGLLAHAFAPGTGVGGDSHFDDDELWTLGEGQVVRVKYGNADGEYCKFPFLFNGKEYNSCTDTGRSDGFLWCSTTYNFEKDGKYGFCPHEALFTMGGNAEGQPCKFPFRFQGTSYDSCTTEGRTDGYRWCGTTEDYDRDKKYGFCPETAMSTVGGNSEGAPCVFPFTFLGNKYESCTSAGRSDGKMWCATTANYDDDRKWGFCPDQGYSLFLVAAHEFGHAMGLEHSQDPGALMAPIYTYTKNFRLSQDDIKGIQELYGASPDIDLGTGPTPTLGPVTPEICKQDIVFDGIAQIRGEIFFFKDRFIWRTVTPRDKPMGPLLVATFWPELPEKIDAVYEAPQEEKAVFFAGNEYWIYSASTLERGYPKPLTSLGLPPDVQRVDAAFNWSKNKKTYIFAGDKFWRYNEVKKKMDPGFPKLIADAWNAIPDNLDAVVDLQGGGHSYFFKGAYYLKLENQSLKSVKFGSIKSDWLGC
In short: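 APMA 2 mM for 1 h at 37 °C activated the proenzyme. MMP-2 at 0.56 nM final was incubated with inhibitor for 4 h at 25 °C in pH 7.5 Tris buffer with NaCl, CaCl₂, 0.05% Brij-35 and 1% DMSO. Fluorescence was read at 325/395 nm, in triplicate. Percent inhibition was taken against the uninhibited control. IC50 came from ≥5 concentrations within 10–90% inhibition, fitted to Vi/Vo = 1/(1+[I]/IC50).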

[4] = biological target: Stromelysin-1 (Homo sapiens, UniProt P08254); test: Inhibition of human MMP3 using Mca-Arg-Pro-Lys-Pro-Val-Glu-Nva-Trp-Arg-Lys(Dnp)-NH2 as substrate pre-incubated for 4 hrs before substrate addition measured every 15 secs for 15 mins by fluorimetry
Chain of Stromelysin-1 (P08254 whole entry): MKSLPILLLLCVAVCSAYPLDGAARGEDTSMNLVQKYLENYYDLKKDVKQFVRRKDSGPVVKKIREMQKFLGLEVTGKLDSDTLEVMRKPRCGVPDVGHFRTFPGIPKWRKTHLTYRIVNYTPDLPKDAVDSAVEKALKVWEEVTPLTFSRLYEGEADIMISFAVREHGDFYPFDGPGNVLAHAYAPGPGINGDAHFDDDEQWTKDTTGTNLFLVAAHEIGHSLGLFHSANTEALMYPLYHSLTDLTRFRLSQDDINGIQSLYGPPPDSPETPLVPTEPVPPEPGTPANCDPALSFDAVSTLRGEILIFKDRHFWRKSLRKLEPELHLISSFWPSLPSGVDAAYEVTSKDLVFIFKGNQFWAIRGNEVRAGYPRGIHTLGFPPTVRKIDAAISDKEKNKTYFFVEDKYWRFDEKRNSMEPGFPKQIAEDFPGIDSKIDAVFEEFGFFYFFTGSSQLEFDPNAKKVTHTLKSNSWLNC
In short: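 Pro-MMP-3 was activated with trypsin for 30 min at 37 °C, then quenched with soybean trypsin inhibitor. Enzyme at 5 nM final was pre-incubated with inhibitor for 4 h at 25 °C in Tris 50 mM pH 7.5, NaCl 150 mM, CaCl₂ 10 mM, 0.05% Brij-35 and 1% DMSO. Fluorescence was read at ex 325/em 395 nm, in triplicate. IC50 was fitted to Vi/Vo = 1/(1+[I]/IC50) from ≥5 concentrations giving 10–90% inhibition.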

[5] = biological target: Matrix metalloproteinase-14 (Homo sapiens, UniProt P50281); test: Inhibition of recombinant human MMP14 catalytic domain using Mca-Lys-Pro-Leu-Gly-Leu-Dap(Dnp)-Ala-Arg-NH2 as substrate pre-incubated for 4 hrs before substrate addition measured every 15 secs for 15 mins by fluorimetry
In short: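 Catalytic domain used at 1 nM final and incubated with inhibitor for 4 h at 25 °C in Tris 50 mM pH 7.5, NaCl 150 mM, CaCl₂ 10 mM, 0.05% Brij-35 and 1% DMSO. Fluorescence was read at 325/395 nm, in triplicate. Percent inhibition was taken against the no-inhibitor control. IC50 was fitted to Vi/Vo = 1/(1+[I]/IC50) from ≥5 concentrations within 10–90% inhibition.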

[6] = Dissociation constant, pKa of the compound; assay type: physicochemical

| Compound | IC50 [1] [µM] | IC50 [2] [µM] | IC50 [3] [µM] | IC50 [4] [µM] | IC50 [5] [µM] | pKa [6] |
| --- | --- | --- | --- | --- | --- | --- |
| O=c1oc2ccccc2cc1-c1cn(-c2ccccc2)c(S)n1 | 177 |  |  |  |  |  |
| O=C(O)c1cccc(-n2cc(-c3cc4ccccc4oc3=O)[nH]c2=S)c1 |  | 400 | 67 | 110 | 51 | 3.91 |
| O=C(O)COc1ccccc1/C=C1/NC(=S)NC1=O | 67 | 114 | 61 | 77 | 55 | 3.68 |
| COc1ccc(-c2cs/c(=N\c3ccccc3)n2/N=C/c2ccccc2)cc1OC | 140 | 360 | 120 | 230 | 150 |  |
| O=C(O)c1cccc(-n2cc(-c3cc4cccc(O)c4oc3=O)[nH]c2=S)c1 | 5.5 |  |  |  |  |  |
| CCOc1ccc(-c2ccc(S(=O)(=O)N[C@@H](C(=O)O)C3CCN(C(=O)OC(C)C)CC3)s2)cc1 |  |  |  |  |  | 2.55 |

Further lines, results first:

| IC50 [1] [µM] | IC50 [2] [µM] | IC50 [3] [µM] | IC50 [4] [µM] | IC50 [5] [µM] | pKa [6] | Compound |
| --- | --- | --- | --- | --- | --- | --- |
| 120 | 860 | 350 | 850 | 310 | 3.62 | COc1ccc(-c2ccc(/C=C3/SC(=S)N(CC(=O)O)C3=O)o2)cc1 |
| 3.2 |  |  |  |  |  | COc1ccc2oc(=O)c(-c3cn(-c4cccc(C(=O)O)c4)c(=S)[nH]3)cc2c1 |
| > 300 |  |  |  |  |  | CCOC(=O)c1cccc(-n2cc(-c3cc4ccccc4oc3=O)[nH]c2=S)c1 |
| 22 | 93 | 2.7 | 110 | 21 | 3.89 | O=C(O)CCCN1C(=O)S/C(=C\C=C\c2ccccc2)C1=O |
| 4.9 |  |  |  |  |  | COc1cc(Cl)cc2cc(-c3cn(-c4cccc(C(=O)O)c4)c(=S)[nH]3)c(=O)oc12 |
| 4.9 |  |  |  |  |  | C=CCc1cc(OC)c2oc(=O)c(-c3cn(-c4cccc(C(=O)O)c4)c(=S)[nH]3)cc2c1 |
